Runt-SMMHC FRET: blocks binding of human RUNX1 Runt domain to CBFb-SMMHC | Q01196+Q13951 | Cerulean-Runt/Venus-CBFb-SMMHC FRET ratio 530/480, 1 h | inhibition, % at 20 µM | 220,000 tested, 0.74% active | AID 1434;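 active means mean inhibition across duplicate retests at 20 µM reaching about 50%, limit read from the data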;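 further: 0% = DMSO wells and 100% = wells with excess untagged CBFb-SMMHC; inhibitors lower the FRET ratio by blocking Runt binding to CBFb-SMMHC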
MEX-5 binding: C. elegans MEX-5 TCR-2 RNA binding activity | Q9XUB2 | MEX-5/FITC-TCR2 RNA binding, fluorescence polarization; active compounds read low | activity score (negative = inhibition of binding), % at 10 µM | 300,000 tested, 0.38% active | AID 1832;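 active means inhibition past about -25% in most replicates, and total fluorescence under double the plate's negative control median, limit read from the data; inconclusive means replicates evenly split on the limit, or fluorescence at least double controls; inactive means too little inhibition in most replicates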;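 further: 0% = DMSO and -100% = 5 µM competing unlabeled TCR2 RNA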
Target sequence (Q9XUB2 whole entry, looked up): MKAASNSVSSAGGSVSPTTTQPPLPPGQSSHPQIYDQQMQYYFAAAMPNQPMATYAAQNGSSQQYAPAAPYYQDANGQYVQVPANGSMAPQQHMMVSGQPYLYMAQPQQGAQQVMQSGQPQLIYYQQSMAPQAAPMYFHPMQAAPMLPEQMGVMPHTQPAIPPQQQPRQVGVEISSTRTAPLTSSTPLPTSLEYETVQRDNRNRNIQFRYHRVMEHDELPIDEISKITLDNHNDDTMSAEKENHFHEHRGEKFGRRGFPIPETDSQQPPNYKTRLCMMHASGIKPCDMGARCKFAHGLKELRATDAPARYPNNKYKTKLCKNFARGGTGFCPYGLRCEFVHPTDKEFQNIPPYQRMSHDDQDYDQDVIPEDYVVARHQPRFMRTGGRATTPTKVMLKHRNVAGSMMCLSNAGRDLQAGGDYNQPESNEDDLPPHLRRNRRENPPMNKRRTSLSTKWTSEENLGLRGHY
KLK7 zymogen act: activators of human kallikrein-7 zymogen | P49862 | purified proKLK7, EDANS-DABCYL substrate fluorescence; 100% is mature enzyme control, 0% vehicle | activation, % at 7 µM | 370,000 tested, 0.9% active | AID 652039;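 active means activation above the mean of all tested compounds plus 3 SD, computed per campaign excluding outliers beyond control limits, cut at about 13% in these data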
RanGTP-Imp inh: disruptors of Ran-importin-beta complex formation – biochemical, FRET, CFP-Ran, YFP-importin-beta, homogeneous, primary screen | cell-free CFP-Ran/YFP-importin-beta FRET ratio | inhibition, % (test concentration not listed) | 300,000 tested, 1.1% active | AID 2216;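 active means more than half of the replicate wells show a fall in the fluorescence ratio signal beyond about 16%, limit read from the data, passing the limit was not always enough; inconclusive means exactly half of the replicate wells pass the set limit; inactive means fewer than half of replicates pass the limit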;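 further: 0% = DMSO wells and 100% = Ran loaded with GDP instead of GTP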
Runt-CBFb FRET: blocks binding of human RUNX1 Runt domain to CBFb | inhibition, % at 20 µM | Cerulean-Runt/Venus-CBFb FRET ratio 530/480, 1 h | Q01196+Q13951 | 220,000 tested, 0.46% active;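 active means inhibition over about 50% at 20 µM in the single-dose screen, limit read from the data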;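 further: 0% = DMSO wells and 100% = excess unlabeled CBFb competitor control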
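Assay system: Cerulean-tagged RUNX1 Runt domain (FRET donor) fusion protein / Amount: 100 nM each of Venus-CBFb and Cerulean-Runt domain / Medium: Tris buffer pH 7.5 with salts and BSA / Also added: Venus-CBFb 100 nM / Schedule: 1 h complex formation plus 1 h compound treatment, room temperature / Signal: FRET fluorescence / Read-out: loss of energy transfer signal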
Starred values were filed as active, the others as inactive; ? = inconclusive; / = no result given. Most compounds without a hit are left out; they make up all but 2.1% or so of the library.

SMILES	Runt-SMMHC FRET	MEX-5 binding	KLK7 zymogen act	RanGTP-Imp inh	Runt-CBFb FRET
CCOc1cc(N2CCOCC2)c(OCC)cc1NC(C)C(=O)N1CCN(CC)CC1 (configuration not stated)	-4	-28*	0	-1	0
Cc1cc(=O)n2c3ccccc3n(CC(O)CN3CCOCC3)c2c1C#N (configuration not stated)	1	1	1	130*	-1
O=C(/C=C(\O)c1ccccc1)C(=O)NNC(=O)c1ccccc1[N+](=O)[O-]	/	-48*	0	-1	/
COc1ccc2c(c1)c(=O)oc1cc(OCC(=O)NCC3CCC(C(=O)O)CC3)ccc12 (configuration not stated)	/	2	-1	-4	/
CC(CC(F)(F)F)N1CCC(n2nccc2NC(=O)CCCc2ccccc2)CC1 (configuration not stated)	/	-1	0	57*	/
Cc1csc(NC(=O)CSc2[nH]c(=O)ncc2C)n1	/	-2	0	1	/
Cc1cc(C)nc(NN2C(=O)/C(=C/c3ccccc3)SC2=S)n1	5	-6	0	-10	20
COc1ccc(C)cc1S(=O)(=O)NCc1ccccn1	/	/	0	/	/
NS(=O)(=O)c1ccc(CCNC(=O)COc2ccc3c4c(c(=O)oc3c2)CCC4)cc1	/	0	0	0	/
COc1ccc(CN(C)[C@H]2C[C@H]3c4[nH]c5ccccc5c4CCN3C[C@H]2[C@H](C)O)cc1	/	/	4	/	/
Cc1ccc2c(c1)c1c(c(=O)n(-c3ccccc3C)c(=O)n1CC(=O)NCC1CCCO1)n2C (configuration not stated)	/	-1	-3	1	/
CCn1c(SCC(=O)c2ccc(-c3ccccc3)cc2)nnc1-c1ccccc1OC	/	/	0	/	/
COc1ccccc1N1CCN(S(=O)(=O)c2c(C)[nH]c(C)c2C(=O)N2CCCCC2)CC1	/	3	0	23*	/
COC1=CC(=O)OC(c2ccc(C#N)cc2)C1 (configuration not stated)	/	/	0	/	/
CCCCN1C(=O)/C(=C2/Sc3ccccc3N2C)S/C1=N\c1ncn[nH]1	5	-69*	0	?	-92
CCOC(=O)C1CCCN(C(=O)c2cc3c(=O)n4ccccc4nc3s2)C1 (configuration not stated)	/	0	9	-2	/
Fc1ccc(-c2nc3c(Cl)cc(C(F)(F)F)cn3c2Cl)cc1	-4	-26*	1	-4	-2
CCOC(=O)c1cc(C#N)c(SCC(=O)c2cc(C#N)c(SC)nc2C)nc1C	41	-3	-1	20*	-10
O=C(NNC(=O)c1cnccn1)c1cccc([N+](=O)[O-])c1	7	-61*	0	2	-2
O=C(/C=C/c1ccc(O)c(O)c1)OC(Cc1ccc(O)c(O)c1)C(=O)O (configuration not stated)	/	-53*	-7	-9	/
CSC(=S)N/N=C/c1ccc(N(C)C)cc1	52*	-4	0	1	18
C=CCn1c(N)c(C(=O)NCC2CCCO2)c2nc3ccccc3nc21 (configuration not stated)	46	-2	-37	107*	4
Cc1ccc(O)c(-c2cc(C(=O)Nc3ccc(S(=O)(=O)Nc4nccc(C)n4)cc3)[nH]n2)c1	-2	-29*	0	1	-2
CC(C)C(=O)N1CCCC1(C)C(=O)N(C)Cc1cccc2ccccc12 (configuration not stated)	/	/	1	/	/
NS(=O)(=O)c1ccc(NC(=S)NCc2cccc(Cl)c2)cc1	-2	1	0	0	6
SMILES	Runt-SMMHC FRET	MEX-5 binding	KLK7 zymogen act	RanGTP-Imp inh	Runt-CBFb FRET
CC(C)CC(C(=O)Oc1ccc2c3c(c(=O)oc2c1)CCC3)N1C(=O)c2ccccc2C1=O (configuration not stated)	8	1	-1	-1	2
CCc1nc2ccc(C(=O)NCCCn3ccnc3)cn2c1N(C)Cc1ccc(Cl)cc1	/	/	0	/	/
CCN(CC)c1ccc2c(Cl)c(Br)c(=O)oc2c1	-14	-3	/	43*	12
COC(=O)c1c(NC(=O)C2COc3ccccc3O2)sc2c1CCN(C(=O)OC)C2 (configuration not stated)	/	/	0	/	/
O=C(Nc1ccc2c(c1)OCO2)c1csc([C@@H]2C[C@H](O)[C@@H](CO)O2)n1	/	/	0	/	/
O=Nc1c(O)[nH]c2ccc(Cl)c(Cl)c12	/	/	0	/	/
CCOC(=O)C1C(=O)C=C(c2ccc(NS(C)(=O)=O)cc2)CC1c1ccco1 (configuration not stated)	-20	-1	-5	6	79*
CCOC(=O)N1CCC(NC(=O)CS(=O)Cc2nc(-c3ccccc3C)oc2C)CC1 (configuration not stated)	/	-9	1	164*	/
O=C(NNc1cc(N2CCOCC2)nc(N2CCOCC2)n1)C12CC3CC(CC(C3)C1)C2	-1	3	-1	57*	-4
CC1=C(C(=O)Nc2ccccc2)C(c2ccco2)n2ncnc2N1 (configuration not stated)	3	1	0	5	0
CCNC(=O)c1c(O)c2ccccc2[nH]c1=O	-2	0	10	96*	1
Cc1cc(C(=O)CSc2ncnc3ccccc23)c(C)n1C1CC1	/	/	1	/	/
c1csc(-c2nc3c4ccccc4c4ccccc4c3[nH]2)c1	-1	1	18*	-17	-4
CC1CCCCC1NC(=O)c1c(O)nc2ccccn2c1=O (configuration not stated)	/	-1	2	1	/
Cn1c(C(=O)N2CCN(C(=O)c3ccco3)CC2)cc2c(=O)n3ccccc3nc21	45	-5	46*	3	20
NS(=O)(=O)c1ccc(CCNC(=O)c2cc3ccccc3s2)cc1	/	-3	1	-1	/
CC(C)(C)c1ccc(/C=C2\Oc3cc(O)ccc3C2=O)cc1	/	-27*	-50	3	/
O=c1c2ccccc2nc2n1CCC2	-90	2	0	3	-18
CCc1nc2ccc(C(=O)N3CCN(C(=O)c4ccco4)CC3)cn2c1N(C)C(=O)C1CCCCC1	/	/	-1	/	/
O=C1CS/C(=N/N=C/c2ccncc2)N1	-2	3	0	2	0
Cc1nc2ccc(S(=O)(=O)NCC(=O)NCc3ccc(F)cc3)cc2s1	/	/	0	/	/
CC(=O)NCCN=C(C)c1sc2ccccc2c1O	60	0	0	54*	26
Cc1nnc(SCC(=O)N2CCN(c3cccc(Cl)c3)CC2)n1C1CC1	/	/	0	/	/
CCCCN1C=CC(=C2C(=O)c3ccccc3C2=O)C=C1	-10	-38*	1	4	-2
COc1ccc(NC(=S)NCCc2ccccc2)c(C)c1	/	1	0	-2	/
CCCCN1C=C(C(=O)OC)C(c2ccccc2Cl)C(C(=O)OC)=C1	92*	-3	-13	96*	30
CCN(CC)c1ccc2c(c1)oc(=O)c1c(Cl)cc(=O)oc12	62*	0	/	67*	18
FC(F)(F)c1cc(C(F)(F)F)c2ccc(N3CCOCC3)nc2n1	/	-3	2	3	/

High-throughput results (PubChem BioAssay)
